Measured values reported in ChEMBL document CHEMBL1142061, “The 6-fluoro-8-methoxy quinolone gatifloxacin down-regulates interleukin-8 production in prostate cell line PC-3” (Antimicrob Agents Chemother, 2007).
Activity calls are given as the source filed them. The rule behind the calls is not given here.

Experiments:
[1] = tested on: PC-3; experiment: Suppression of PMA-stimulated IL8 secretion in human PC3 cells; format: functional
Method in brief: (§1)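 Cells seeded, transfected 24 h later, given GFLX 16 μg/ml 24 h after transfection. Then serum-free medium with fresh GFLX plus stimulus: PGN 1 μg/ml, M. hominis membrane fraction 0.1 μg/ml or […] for 6 h; TNF-α 10 ng/ml for 2 h. IL-8 in supernatant by ELISA; means ± SD, three experiments.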

[2] = tested on: PC-3; experiment: Suppression of TNF alpha-stimulated IL8 D-170 mutant promoter activity in human PC3 cells at 16 ug/ml dual luciferase reporter assay; format: functional, cell-based
Method in brief: (§2)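 PC-3 cells seeded 4 × 10^4/well and transfected with an IL-8 5′-deletion luciferase construct plus pRL-TK. 24 h later, GFLX 16 μg/ml for 24 h. Then serum-free medium, fresh GFLX and TNF-α 10 ng/ml for 2 h. Promoter activity by dual luciferase assay; means ± SD of three experiments.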

[3] = tested on: PC-3; experiment: Decrease in IL8 secretion in human PC3 cells at 16 ug/ml; format: functional; design: scale not given: the % may be the effect or the level left
Method in brief: (§3)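 PC-3 cells seeded 2 × 10^5/well, grown 24 h, washed with PBS and switched to serum-free RPMI 1640. GFLX added (0.1 N NaOH vehicle control) and cells incubated 24 h without stimulus. IL-8 in medium quantified by ELISA; means ± SD of three experiments.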

[4] = tested on: PC-3; experiment: Suppression of TNF alpha-stimulated IL8 promoter activity in human PC3 cells; format: functional, cell-based
Method in brief: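 PC-3 cells transfected with IL-8 promoter (−1481 to +44 bp) in pGL3-Basic plus pRL-TK. 24 h later, GFLX at 0, 2, 4 or 16 μg/ml for 24 h. Serum-free medium with same GFLX and TNF-α 10 ng/ml for 2 h. Dual luciferase read-out; means ± SD, three experiments.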

[5] = tested on: PC-3; experiment: Cytotoxicity against human PC3 cells at 4 ug/ml relative to control; format: cell-based
Method in brief: (§4)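 PC-3 cells seeded 5 × 10^4/well, grown 24 h, then exposed to GFLX (from 2 mg/ml stock in 0.1 N NaOH; equal NaOH as control) for 48 h. Viability read with a modified MTT method (cell counting kit 8), expressed as % of untreated controls; mean ± SD, n = 3.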

[6] = tested on: PC-3; experiment: Suppression of TNF alpha-stimulated IL8 secretion in human PC3 cells at 16 ug/ml added 60 mins after stimulation; format: functional, cell-based
Method in brief: (§5)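 PC-3 cells seeded 2 × 10^5/well and grown 24 h. GFLX 16 μg/ml added together with TNF-α (0, 5, 10, 25 ng/ml), or 30 or 60 min after it. Total TNF-α exposure 120 min. Secreted IL-8 measured by ELISA; means ± SD of three experiments.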

[7] = tested on: PC-3; experiment: Cytotoxicity against human PC3 cells at 2 ug/ml relative to control; format: cell-based; method in brief: as §4
[8] = tested on: PC-3; experiment: Suppression of 0.1 ng/ml LPS-stimulated IL8 secretion in human PC3 cells; format: functional
[9] = tested on: PC-3; experiment: Suppression of 1 ng/ml LPS-stimulated IL8 secretion in human PC3 cells; format: functional
[10] = tested on: PC-3; experiment: Decrease in IL8 secretion in human PC3 cells at 4 ug/ml; format: functional; design: scale not given: the % may be the effect or the level left; method in brief: as §3
[11] = tested on: PC-3; experiment: Inhibition of peptidoglycan-induced NF kappaB activation in human PC3 cells at 16 ug/ml; format: functional, cell-based
Method in brief: (§6)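 Cells transiently transfected (FuGENE 6) with NF-κB firefly luciferase reporter plus pRL-TK Renilla control. After 24 h, GFLX 16 μg/ml for 24 h, then serum-free medium with GFLX again. Stimulation: PGN 1 μg/ml or M. hominis membrane fraction 0.1 μg/ml for 6 h, TNF-α 10 ng/ml for 2 h. Dual luciferase read-out; three experiments.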

[12] = tested on: PC-3; experiment: Reduction of Mycoplasma hominis-stimulated IL8 secretion in human PC3 cells; format: functional; design: scale not given: the % may be the effect or the level left; method in brief: as §1
[13] = tested on: PC-3; experiment: Inhibition of Mycoplasma hominis-induced NF kappaB activation in human PC3 cells at 16 ug/ml; format: functional, cell-based; method in brief: as §6
[14] = tested on: PC-3; experiment: Suppression of TNF alpha-stimulated IL8 D-240 mutant promoter activity in human PC3 cells at 16 ug/ml dual luciferase reporter assay; format: functional, cell-based; method in brief: as §2
[15] = tested on: PC-3; experiment: Cytotoxicity against human PC3 cells at 16 ug/ml relative to control; format: cell-based; method in brief: as §4
[16] = Decrease in IL8 secretion in human prostatic myofibroblast cells at 4 ug/ml; format: functional; design: scale not given: the % may be the effect or the level left
[17] = tested on: PC-3; experiment: Decrease in IL8 secretion in human PC3 cells; format: functional, cell-based; method in brief: as §3
[18] = Decrease in IL8 secretion in human prostatic myofibroblast cells at 16 ug/ml; format: functional; design: scale not given: the % may be the effect or the level left
[19] = tested on: PC-3; experiment: Inhibition of TNF alpha-induced NF kappaB activation in human PC3 cells at 16 ug/ml; format: functional, cell-based; method in brief: as §6
[20] = tested on: PC-3; experiment: Suppression IL8 secretion in human PC3 cells at 16 ug/ml added simultaneously with TNF alpha; format: functional; method in brief: as §5
[21] = tested on: PC-3; experiment: Inhibition of TNF alpha-stimulated IL8 mRNA expression in human PC3 cells at 16 ug/ml after 48 hrs; format: functional, cell-based
Method in brief: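 PC-3 cells seeded 4 × 10^5 per 35-mm dish, grown 24 h, then GFLX 16 μg/ml for 48 h with medium and drug refreshed every 24 h. Cells moved to serum-free RPMI with GFLX and given TNF-α 10 ng/ml for 4 h. TRIzol RNA, oligo(dT) RT, 23-cycle PCR for IL-8 and β-actin. Densitometric IL-8/β-actin band ratio.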

[22] = tested on: PC-3; experiment: Reduction of peptidoglycan-stimulated IL8 secretion in human PC3 cells; format: functional; design: scale not given: the % may be the effect or the level left; method in brief: as §1
[23] = tested on: PC-3; experiment: Suppression of TNF alpha-stimulated IL8 D-188 mutant promoter activity in human PC3 cells at 16 ug/ml dual luciferase reporter assay; format: functional, cell-based; method in brief: as §2
[24] = tested on: PC-3; experiment: Suppression of TNF alpha-stimulated IL8 secretion in human PC3 cells at 16 ug/ml added 30 mins after stimulation; format: functional; conditions: PC-3, 0.5 h; method in brief: as §5
[25] = tested on: PC-3; experiment: Suppression of TNF alpha-stimulated IL8 secretion in human PC3 cells; format: functional, cell-based; method in brief: as §1
[26] = tested on: PC-3; experiment: Suppression of TNF alpha-stimulated IL8 mutant promoter activity in human PC3 cells at 16 ug/ml by dual luciferase reporter assay

COc1c(N2CCNC(C)C2)c(F)cc2c(=O)c(C(=O)O)cn(C3CC3)c12 (stereo unspecified) [GATIFLOXACIN]
Activity [1]: 34% | Activity [2]: inactive | Activity [3]: 38% | Activity [4]: Active | Activity [5]: 100% | Activity [6]: Active | Activity [7]: 97.6% | Activity [8]: 19% | Activity [9]: 16% | Activity [10]: 22% | Activity [11]: inactive | Activity [12]: 52% | Activity [13]: inactive | Activity [14]: Active | Activity [15]: 96.6% | Activity [16]: 19% | Activity [17]: Dose-dependent effect | Activity [18]: 50% | Activity [19]: inactive | Activity [20]: 37% | Activity [21]: Active | Activity [22]: 42% | Activity [23]: Active | inhibition at 16 µg/mL [24]: 25% | Activity [25]: Active | Activity [26]: Active
